Assays:
[1] = molecular target: Trypanothione reductase (Trypanosoma cruzi) (UniProt P28593); assay: Inhibitory activity (100 uM) against recombinant Trypanosoma cruzi trypanothione reductase was determined in presence of Trypanothione disulfide (110 uM)
In short: (§1)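 Recombinant T. cruzi TR, 10–15 mU, in 40 mM Hepes, 1 mM EDTA, pH 7.5, 25 °C, 100 μM NADPH; activity at fixed TS2 (40 or 110 μM) without and with 100 μM inhibitor; TS2 starts reaction, A340 decrease monitored; DMSO controls where needed. Inhibitor stocks 4 mM in DMSO or water.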

[2] = molecular target: Trypanothione reductase (Trypanosoma cruzi) (UniProt P28593); assay: Inhibitory activity (100 uM) against recombinant Trypanosoma cruzi trypanothione reductase was determined in presence of Trypanothione disulfide (40 uM); in short: as §1
[3] = molecular target: Trypanothione reductase (Trypanosoma cruzi) (UniProt P28593); assay: (§2) Inhibitory constant against recombinant Trypanosoma cruzi trypanothione reductase was determined photometrically at 25 degree C in TR assay buffer (40 mM Hepes, 1 mM EDTA, pH 7.5)
In short: (§3)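 Spectrophotometric TR assay at 25 °C, 40 mM Hepes, 1 mM EDTA, pH 7.5; 100 μM NADPH, 10–15 mU TR; reaction started with TS2, A340 decrease followed. TS2 varied at several fixed inhibitor concentrations (e.g. 5, 10, 20 μM); Ki from slopes and x-axis intercepts of Lineweaver–Burk plots, Dixon plots also used; data at least in duplicate.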

[4] = molecular target: T1, Glutathione reductase, mitochondrial (Homo sapiens) (UniProt P00390); assay: Percent inhibition of human glutathione reductase at 100 uM relative to 100 uM GSSG
T1 sequence (whole entry): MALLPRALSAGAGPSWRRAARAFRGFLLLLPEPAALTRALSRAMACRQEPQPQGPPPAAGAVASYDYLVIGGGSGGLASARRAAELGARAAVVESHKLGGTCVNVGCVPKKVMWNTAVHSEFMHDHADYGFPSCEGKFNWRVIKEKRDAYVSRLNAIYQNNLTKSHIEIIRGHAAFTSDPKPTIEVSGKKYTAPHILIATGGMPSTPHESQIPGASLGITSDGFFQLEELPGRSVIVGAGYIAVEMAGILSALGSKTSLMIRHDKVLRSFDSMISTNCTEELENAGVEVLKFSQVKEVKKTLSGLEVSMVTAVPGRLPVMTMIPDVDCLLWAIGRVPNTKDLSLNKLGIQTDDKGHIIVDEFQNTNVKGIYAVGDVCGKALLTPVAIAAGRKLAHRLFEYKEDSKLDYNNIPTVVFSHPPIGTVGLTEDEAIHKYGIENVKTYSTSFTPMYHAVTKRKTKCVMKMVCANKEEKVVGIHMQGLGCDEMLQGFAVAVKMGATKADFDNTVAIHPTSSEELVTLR

[5] = molecular target: T2, Trypanothione reductase (Trypanosoma cruzi, UniProt P28593); assay: as §2; in short: as §3
[6] = molecular target: T3, Glutathione reductase, mitochondrial (Homo sapiens, UniProt P00390); assay: (§4) Inhibitory constant against human glutathione reductase
T3 sequence (P00390 whole entry): T1 sequence (whole entry)
In short: (§5)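 Human GR kinetics in phosphate/KCl/EDTA buffer pH 6.9 at 25 °C, 100 μM NADPH, 5–10 mU GR; GSSG varied (40–1000 μM) at two fixed inhibitor levels, 120 and 240 μM; DMSO controls.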

[7] = molecular target: T1, Glutathione reductase, mitochondrial (Homo sapiens); assay: as §4; in short: as §5
[8] = molecular target: T1, Glutathione reductase, mitochondrial (Homo sapiens); assay: Inhibitory activity against human Glutathione reductase relative to GSSG (100 uM)
[9] = molecular target: T2, Trypanothione reductase; assay: Competitive inhibitory constant against recombinant Trypanosoma cruzi trypanothione reductase was determined photometrically at 25 degree C in TR assay buffer (40 mM Hepes, 1 mM EDTA, pH 7.5); in short: as §3

T2 sequence (P28593 whole entry): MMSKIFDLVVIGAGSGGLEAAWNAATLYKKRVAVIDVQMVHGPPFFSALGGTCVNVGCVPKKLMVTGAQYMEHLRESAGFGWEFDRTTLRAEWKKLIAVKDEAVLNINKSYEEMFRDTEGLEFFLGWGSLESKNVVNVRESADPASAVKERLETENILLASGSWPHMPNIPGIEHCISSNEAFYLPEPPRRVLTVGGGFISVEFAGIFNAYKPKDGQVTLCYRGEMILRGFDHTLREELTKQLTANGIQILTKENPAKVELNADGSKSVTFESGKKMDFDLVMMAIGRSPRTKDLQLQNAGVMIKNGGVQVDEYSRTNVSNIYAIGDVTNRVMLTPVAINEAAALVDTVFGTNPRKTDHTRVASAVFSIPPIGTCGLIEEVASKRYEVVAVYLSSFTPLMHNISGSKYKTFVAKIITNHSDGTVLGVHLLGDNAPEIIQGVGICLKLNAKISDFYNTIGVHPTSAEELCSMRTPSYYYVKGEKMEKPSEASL
Trypanothione reductase (Trypanosoma cruzi), sequence (P28593 whole entry, looked up): as the sequence (P28593 whole entry) above

Compound	inhibition [1]	inhibition [2]	other results
N=C(NCCc1cccnc1)c1sccc1Br	15%	14%	–
N=C(NC1CCC(CC2CCC(NC(=N)c3cccs3)CC2)CC1)c1cccs1 (stereo not given)	16%	17%	–
CN1CCN(CCC/N=C(\N)c2cccs2)CC1	< 10%	< 10%	–
N=C(NC1CCC(CC2CCC(NC(=N)c3cnccn3)CC2)CC1)c1cnccn1 (stereo not given)	< 10%	< 10%	–
[H]/N=C(\N/C(=N/[H])NCCCCCCNC(=N)NC(=N)Nc1ccc(Cl)cc1)Nc1ccc(Cl)cc1 [CHLORHEXIDINE]	–	–	Ki [5]: 2 µM; Ki [6]: 192 µM
COc1cc(C(N)=Nc2ccc(Oc3ccc(N=C(N)c4ccc(OCc5ccccc5)c(OC)c4)cc3)cc2)ccc1OCc1ccccc1	–	–	Ki [5]: 2 µM
CN1CCN(CC/N=C(\N)c2ccc3[nH]ccc3c2)CC1	31%	39%	–
CN1CCN(CCC/N=C(\N)c2sccc2Br)CC1	< 10%	< 10%	–
O=C(Cc1cccc2ccccc12)NCCNC(=O)C1(NC(=O)C(=O)c2ccc([N+](=O)[O-])cc2)CCNCC1	–	–	Ki [5]: 6.2 µM; Ki' [3]: 8.5 µM
N=C(NCCOCCOCCNC(=N)c1cnccn1)c1cnccn1	< 10%	11%	–
N=C(NCCc1cccnc1)c1cccs1	< 10%	< 10%	–
N=C(NCCCCCCNC(=N)NC(=N)Nc1ccc(Cl)cc1)NC(=N)Nc1ccc(Cl)cc1	–	–	Ki' [7]: 210 µM
N=C(NCCOCCOCCNC(=N)c1cccs1)c1cccs1	< 10%	14%	–
COc1cc(C(=N)NCCCCCCCCNC(=N)c2ccc(OCc3ccccc3)c(OC)c2)ccc1OCc1ccccc1	–	–	Ki [5]: 5 µM

Further lines, with some results ahead:

inhibition [1]	inhibition [2]	Compound	other results
< 10%	15%	N=C(NCCCCCCCCNC(=N)c1cccs1)c1cccs1	–
85%	92%	COc1cc(C(=N)NCCCCCCCCN=C(N)c2ccc(OCc3ccccc3)c(OC)c2)ccc1OCc1ccccc1	Ki' [3]: 47 µM
97%	94%	COc1cc(C(=N)NC2CCC(CC3CCC(/N=C(\N)c4ccc(OCc5ccccc5)c(OC)c4)CC3)CC2)ccc1OCc1ccccc1 (stereo not given)	inhibition [4]: 35%; Ki [5]: 2 µM; Ki' [3]: 16 µM
12%	11%	N=C(Nc1ccc(Oc2ccc(NC(=N)c3cccs3)cc2)cc1)c1cccs1	–
90%	95%	COc1cc(C(=N)Nc2ccc(Oc3ccc(NC(=N)c4ccc(OCc5ccccc5)c(OC)c4)cc3)cc2)ccc1OCc1ccccc1	inhibition [8]: 45%; Ki' [3]: 22 µM
69%	80%	N=C(CCCCCCCC(=N)NCC#Cc1ccccc1)NCC#Cc1ccccc1	inhibition [8]: 5%; Ki [9]: 6 µM

From ChEMBL document CHEMBL1145161, “Inhibitors of Trypanosoma cruzi trypanothione reductase revealed by virtual screening and parallel synthesis” (J Med Chem, 2005)
